The text below walks through data of ChEMBL document CHEMBL1799953, “Backbone cyclic peptide inhibitors of protein kinase B (PKB/Akt)” (J Med Chem, 2011).

The target in experiment [1] is T1, RAC-alpha serine/threonine-protein kinase (Homo sapiens, UniProt P31749). Put plainly: Inhibition of Akt using RPRTSSF peptide and [gamma32]ATP at 0.625 uM by cell-free radioactive assay relative to control.
The target in experiment [2] is T1, RAC-alpha serine/threonine-protein kinase. Briefly: Inhibition of Akt using RPRTSSF peptide and [gamma32]ATP by cell-free radioactive assay. The method in brief: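 Same reaction: HisΔPHPKBEEEFlag (0.005 units), 50 mM Hepes pH 7.4, 0.1 mM EGTA, 0.1% 2-mercaptoethanol, 10 mM magnesium acetate, 3 μM RPRTSSF, 10 μM [γ32P]ATP. Peptide stock concentration determined by UV spectrophotometry; reference peptide run in every assay.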

Each structure is given as a SMILES string. *1 amine or outer side, *2 acyl side, *3 side chain or, on linkers, in order; H or OH if unused. Where a SMILES comes first, the peptide text is derived from it. Bridges are numbered along the chain shown (N, C = ends). [ ]: non-standard residue; d: D form. N(6-aminohexyl)Gly = O=C(CN(CCCCCCN[*:3])[*:1])[*:2]; NGly(3-aminopropyl) = O=C(CN(CCCN[*:3])[*:1])[*:2]; N(2-Aminoethyl)Gly = O=C(CN(CCN[*:3])[*:1])[*:2]; Gly(N-(CH2)6NH2) = NCCCCCCNCC(=O)O; Gly(N-2-aminoethyl) = NCCNCC(=O)O; Gly(N(CH2)3NH2) = NCCCNCC(=O)O; hLeu = CC(C)CC[C@H](N)C(=O)O; Nva = CCC[C@H](N)C(=O)O; Dap = NC[C@H](N)C(=O)O; CO = O=C([*:1])[*:2]; Nlys = NCCCCNCC(=O)O

T1 sequence (P31749 whole entry): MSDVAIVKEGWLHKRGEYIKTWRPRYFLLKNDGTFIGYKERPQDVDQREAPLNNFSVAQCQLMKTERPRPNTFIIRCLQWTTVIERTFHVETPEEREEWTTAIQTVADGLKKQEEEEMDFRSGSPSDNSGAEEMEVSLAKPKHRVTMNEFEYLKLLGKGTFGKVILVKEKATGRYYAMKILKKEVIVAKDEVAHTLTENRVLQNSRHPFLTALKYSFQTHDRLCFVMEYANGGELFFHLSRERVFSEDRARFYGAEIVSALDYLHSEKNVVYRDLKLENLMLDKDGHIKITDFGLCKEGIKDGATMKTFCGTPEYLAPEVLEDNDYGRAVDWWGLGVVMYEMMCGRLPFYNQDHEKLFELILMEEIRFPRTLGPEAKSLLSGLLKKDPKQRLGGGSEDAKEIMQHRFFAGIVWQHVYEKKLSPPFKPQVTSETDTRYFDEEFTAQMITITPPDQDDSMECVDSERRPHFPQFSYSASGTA

Take `CCC[C@H](NC(=O)[C@H](CCCNC(=N)N)NC(=O)[C@@H]1CCCN1C(=O)[C@@H](N)CCCNC(=N)N)C(=O)N[C@@H](Cc1ccc(O)cc1)C(=O)N[C@@H](CN)C(=O)N[C@@H](CCC(C)C)C(N)=O`: in experiment [1], the inhibition came out at 36%.
Regarding `CCC[C@H](NC(=O)[C@H](CCCNC(=N)N)NC(=O)CN(CCCN)C(=O)[C@@H](N)CCCNC(=N)N)C(=O)N[C@@H](Cc1ccc(O)cc1)C(=O)N[C@@H](CN)C(=O)N[C@@H](CCC(C)C)C(=O)N(CCCN)CC(N)=O` (H-R[Gly(N(CH2)3NH2)]R[Nva]Y[Dap][hLeu][Gly(N(CH2)3NH2)]-NH2), the IC50 in experiment [2] worked out at 0.13 µM. Moreover, the inhibition in experiment [1] was found to be 90%.
As for `CCC[C@H](NC(=O)[C@H](CCCNC(=N)N)NC(=O)CN(CCCN)C(=O)[C@@H](N)CCCNC(=N)N)C(=O)N[C@@H](Cc1ccc(O)cc1)C(=O)N[C@@H](CN)C(=O)N[C@@H](CCC(C)C)C(=O)N(CCN)CC(N)=O` (H-R[Gly(N(CH2)3NH2)]R[Nva]Y[Dap][hLeu][Gly(N-2-aminoethyl)]-NH2), the inhibition in experiment [1] amounted to 76%.
In the case of `CCC[C@H](NC(=O)[C@H](CCCNC(=N)N)NC(=O)CN(CCCN)C(=O)[C@@H](N)CCCNC(=N)N)C(=O)N[C@@H](Cc1ccc(O)cc1)C(=O)N[C@@H](CN)C(=O)N[C@@H](CCC(C)C)C(=O)N(CCCCCCN)CC(N)=O` (H-R[Gly(N(CH2)3NH2)]R[Nva]Y[Dap][hLeu][Gly(N-(CH2)6NH2)]-NH2), the inhibition in experiment [1] stood at 51%.
For the compound `CCC[C@H](NC(=O)[C@H](CCCNC(=N)N)NC(=O)CN(CCCN)C(=O)[C@@H](N)CCCNC(=N)N)C(=O)N[C@@H](Cc1ccc(O)cc1)C(=O)N[C@@H](CN)C(=O)N[C@@H](CCC(C)C)C(=O)N(CCCCN)CC(N)=O` (H-R[Gly(N(CH2)3NH2)]R[Nva]Y[Dap][hLeu][Nlys]-NH2), the IC50 in experiment [2] was 0.128 µM. In experiment [1], the inhibition amounted to 96%.
Regarding `CCC[C@H](NC(=O)[C@H](CCCNC(=N)N)NC(=O)CN(CCN)C(=O)[C@@H](N)CCCNC(=N)N)C(=O)N[C@@H](Cc1ccc(O)cc1)C(=O)N[C@@H](CN)C(=O)N[C@@H](CCC(C)C)C(=O)N(CCCN)CC(N)=O` (H-R[Gly(N-2-aminoethyl)]R[Nva]Y[Dap][hLeu][Gly(N(CH2)3NH2)]-NH2), the inhibition in experiment [1] came to 76%.
Same read-out and setting: the value for `CCC[C@H](NC(=O)[C@H](CCCNC(=N)N)NC(=O)CN(CCN)C(=O)[C@@H](N)CCCNC(=N)N)C(=O)N[C@@H](Cc1ccc(O)cc1)C(=O)N[C@@H](CN)C(=O)N[C@@H](CCC(C)C)C(=O)N(CCN)CC(N)=O` (H-R[Gly(N-2-aminoethyl)]R[Nva]Y[Dap][hLeu][Gly(N-2-aminoethyl)]-NH2) was 57%.
Same read-out and setting: the value for `CCC[C@H](NC(=O)[C@H](CCCNC(=N)N)NC(=O)CN(CCN)C(=O)[C@@H](N)CCCNC(=N)N)C(=O)N[C@@H](Cc1ccc(O)cc1)C(=O)N[C@@H](CN)C(=O)N[C@@H](CCC(C)C)C(=O)N(CCCCCCN)CC(N)=O` (H-R[Gly(N-2-aminoethyl)]R[Nva]Y[Dap][hLeu][Gly(N-(CH2)6NH2)]-NH2) was 42%; that for `CCC[C@H](NC(=O)[C@H](CCCNC(=N)N)NC(=O)CN(CCN)C(=O)[C@@H](N)CCCNC(=N)N)C(=O)N[C@@H](Cc1ccc(O)cc1)C(=O)N[C@@H](CN)C(=O)N[C@@H](CCC(C)C)C(=O)N(CCCCN)CC(N)=O` (H-R[Gly(N-2-aminoethyl)]R[Nva]Y[Dap][hLeu][Nlys]-NH2) was 84%.
As to `CCC[C@H](NC(=O)[C@H](CCCNC(=N)N)NC(=O)CN(CCCCCCN)C(=O)[C@@H](N)CCCNC(=N)N)C(=O)N[C@@H](Cc1ccc(O)cc1)C(=O)N[C@@H](CN)C(=O)N[C@@H](CCC(C)C)C(=O)N(CCCN)CC(N)=O` (H-R[Gly(N-(CH2)6NH2)]R[Nva]Y[Dap][hLeu][Gly(N(CH2)3NH2)]-NH2), the IC50 in experiment [2] was found to be 0.11 µM. For the same compound, the inhibition in experiment [1] was 87%.
Consider `CCC[C@H](NC(=O)[C@H](CCCNC(=N)N)NC(=O)CN(CCCCCCN)C(=O)[C@@H](N)CCCNC(=N)N)C(=O)N[C@@H](Cc1ccc(O)cc1)C(=O)N[C@@H](CN)C(=O)N[C@@H](CCC(C)C)C(=O)N(CCN)CC(N)=O` (H-R[Gly(N-(CH2)6NH2)]R[Nva]Y[Dap][hLeu][Gly(N-2-aminoethyl)]-NH2), for which the inhibition in experiment [1] was 83%.
Consider `CCC[C@H](NC(=O)[C@H](CCCNC(=N)N)NC(=O)CN(CCCCCCN)C(=O)[C@@H](N)CCCNC(=N)N)C(=O)N[C@@H](Cc1ccc(O)cc1)C(=O)N[C@@H](CN)C(=O)N[C@@H](CCC(C)C)C(=O)N(CCCCCCN)CC(N)=O` (H-R[Gly(N-(CH2)6NH2)]R[Nva]Y[Dap][hLeu][Gly(N-(CH2)6NH2)]-NH2), for which the inhibition in experiment [1] was 57%.
Same read-out and setting: in the case of `CCC[C@H](NC(=O)[C@H](CCCNC(=N)N)NC(=O)CN(CCCCCCN)C(=O)[C@@H](N)CCCNC(=N)N)C(=O)N[C@@H](Cc1ccc(O)cc1)C(=O)N[C@@H](CN)C(=O)N[C@@H](CCC(C)C)C(=O)N(CCCCN)CC(N)=O` (H-R[Gly(N-(CH2)6NH2)]R[Nva]Y[Dap][hLeu][Nlys]-NH2) it was 88%.
Take `CCC[C@H](NC(=O)[C@H](CCCNC(=N)N)NC(=O)CN(CCCCN)C(=O)[C@@H](N)CCCNC(=N)N)C(=O)N[C@@H](Cc1ccc(O)cc1)C(=O)N[C@@H](CN)C(=O)N[C@@H](CCC(C)C)C(=O)N(CCCN)CC(N)=O` (H-R[Nlys]R[Nva]Y[Dap][hLeu][Gly(N(CH2)3NH2)]-NH2): the IC50 in experiment [2] came to 0.15 µM. Also, the inhibition in experiment [1] came to 91%.
Consider `CCC[C@H](NC(=O)[C@H](CCCNC(=N)N)NC(=O)CN(CCCCN)C(=O)[C@@H](N)CCCNC(=N)N)C(=O)N[C@@H](Cc1ccc(O)cc1)C(=O)N[C@@H](CN)C(=O)N[C@@H](CCC(C)C)C(=O)N(CCN)CC(N)=O` (H-R[Nlys]R[Nva]Y[Dap][hLeu][Gly(N-2-aminoethyl)]-NH2), for which, in experiment [1], the inhibition turned out to be 84%.
On the same count and under the same terms, in the case of `CCC[C@H](NC(=O)[C@H](CCCNC(=N)N)NC(=O)CN(CCCCN)C(=O)[C@@H](N)CCCNC(=N)N)C(=O)N[C@@H](Cc1ccc(O)cc1)C(=O)N[C@@H](CN)C(=O)N[C@@H](CCC(C)C)C(=O)N(CCCCCCN)CC(N)=O` (H-R[Nlys]R[Nva]Y[Dap][hLeu][Gly(N-(CH2)6NH2)]-NH2) it was 60%.
In the case of `CCC[C@H](NC(=O)[C@H](CCCNC(=N)N)NC(=O)CN(CCCCN)C(=O)[C@@H](N)CCCNC(=N)N)C(=O)N[C@@H](Cc1ccc(O)cc1)C(=O)N[C@@H](CN)C(=O)N[C@@H](CCC(C)C)C(=O)N(CCCCN)CC(N)=O` (H-R[Nlys]R[Nva]Y[Dap][hLeu][Nlys]-NH2), the IC50 in experiment [2] worked out at 0.13 µM. Further, the inhibition in experiment [1] is 91%.
The like results for `CCC[C@@H]1NC(=O)[C@H](CCCNC(=N)N)NC(=O)CNCCNC(=O)NCCN(CC(N)=O)C(=O)[C@H](CCC(C)C)NC(=O)[C@H](CN)NC(=O)[C@H](Cc2ccc(O)cc2)NC1=O` (H-[N(2-Aminoethyl)Gly]R[Nva]Y[Dap][hLeu][N(2-Aminoethyl)Gly]-NH2; linker 1-7 via CO) were, in that order, 0.39 µM and 64%.
Turning to `CCC[C@@H]1NC(=O)[C@H](CCCNC(=N)N)NC(=O)CNCCCCCCNC(=O)NCCN(CC(N)=O)C(=O)[C@H](CCC(C)C)NC(=O)[C@H](CN)NC(=O)[C@H](Cc2ccc(O)cc2)NC1=O` (H-[N(6-aminohexyl)Gly]R[Nva]Y[Dap][hLeu][N(2-Aminoethyl)Gly]-NH2; linker 1-7 via CO), the inhibition in experiment [1] was 26%.
As for `CCC[C@@H]1NC(=O)[C@H](CCCNC(=N)N)NC(=O)CNCCCNC(=O)NCCN(CC(N)=O)C(=O)[C@H](CCC(C)C)NC(=O)[C@H](CN)NC(=O)[C@H](Cc2ccc(O)cc2)NC1=O` (H-[NGly(3-aminopropyl)]R[Nva]Y[Dap][hLeu][N(2-Aminoethyl)Gly]-NH2; linker 1-7 via CO), in experiment [2], the IC50 amounted to 0.24 µM. Further, the inhibition in experiment [1] worked out at 84%.
For `CCC[C@@H]1NC(=O)[C@H](CCCNC(=N)N)NC(=O)CNCCCCNC(=O)NCCN(CC(N)=O)C(=O)[C@H](CCC(C)C)NC(=O)[C@H](CN)NC(=O)[C@H](Cc2ccc(O)cc2)NC1=O` (H-[Nlys]R[Nva]Y[Dap][hLeu][N(2-Aminoethyl)Gly]-NH2; linker 1-7 via CO), the inhibition in experiment [1] came to 32%.
